In data set [1] the test system is Human immunodeficiency virus. As to the kind of experiment: Inhibition of HIV reverse transcriptase at 100 ug/ml after 1 hr by ELISA relative to control. The essentials:
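Kit ELISA for HIV RT. Template/primer, biotin- and DIG-labelled dNTPs and RT enzyme in lysis buffer incubated 1 h at 37 °C. Product captured on streptavidin, detected with anti-DIG-peroxidase and ABTS substrate, and read at 405 nm. Percent inhibition calculated against a no-inhibitor sample.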

The test system of data set [2] is Human immunodeficiency virus 1. In words: Antiviral activity against X4 tropic Human immunodeficiency virus 1 UG070 subtype D infected in human TZM-bl cells assessed as reduction in virus-induced cytopathic effect after 48 hrs by luminescence assay. The conditions noted are these: Human immunodeficiency virus 1, UG070 subtype D, TZM-bl, 48 h; read-out: EC50. It counts as functional, organism-based. The essentials:
(§1)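 TZM-bl cells (HeLa-derived; CD4, CXCR4, CCR5; LTR-driven luciferase) seeded 1×10^4/well, left overnight at 37 °C, 5% CO2, then infected with 400 TCID50 virus for 2 h. Serial compound dilutions added in duplicate, only at levels giving >50% viability. […] Mean of two independent assays; nevirapine as positive control.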
On the technique in general: Protection from cytopathic effect is a common read-out in antiviral testing.

The test system of data set [3] is Human immunodeficiency virus 1. As to the kind of experiment: Antiviral activity against R5 tropic Human immunodeficiency virus 1 VB59 subtype C infected in human TZM-bl cells assessed as reduction in virus-induced cytopathic effect after 48 hrs by luminescence assay. It counts as functional, organism-based. The note with it: Human immunodeficiency virus 1, VB59 subtype C, TZM-bl, 48 h; read-out: EC50. Summed up:
as §1

Data set [4] is described as follows: Selectivity index, ratio of CC50 for human TZM-bl cells to EC50 for X4 tropic Human immunodeficiency virus 1 UG070 subtype D. The note with it: read-out: Ratio CC50/EC50. It counts as toxicity, cell-based.
Data set [5] can be described thus: Selectivity index, ratio of CC50 for human TZM-bl cells to EC50 for R5 tropic Human immunodeficiency virus 1 VB59 subtype C. It counts as toxicity, cell-based. The conditions noted are these: read-out: Ratio CC50/EC50.
The subject of data set [6] is Human immunodeficiency virus 1. As to the kind of experiment: Antiviral activity against X4 tropic Human immunodeficiency virus 1 3B subtype B infected in human TZM-bl cells assessed as reduction in virus-induced cytopathic effect after 48 hrs by luminescence assay. It counts as functional, organism-based. The note with it: Human immunodeficiency virus 1, 3B subtype B, TZM-bl, 48 h; read-out: EC50. The essentials:
as §1

Data set [7] relates to Human immunodeficiency virus 1. In words: Antiviral activity against R5 tropic Human immunodeficiency virus 1 ADA5 subtype B infected in human TZM-bl cells assessed as reduction in virus-induced cytopathic effect after 48 hrs by luminescence assay. It counts as functional, organism-based. The note with it: Human immunodeficiency virus 1, ADA5 subtype B, TZM-bl, 48 h; read-out: EC50. Summed up:
as §1

Data set [8] can be described thus: Cytotoxicity against human TZM-bl cells after 48 hrs by MTT assay. It counts as cell-based. Summed up:
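TZM-bl cells seeded 1×10^4/well and left overnight at 37 °C, 5% CO2. Medium then replaced with a two-fold dilution series of compound in quadruplicate. […] Mean of three independent assays.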
A general note: Tetrazolium dyes change colour on reduction, which living cells bring about.

Data set [9] in a line: Selectivity index, ratio of CC50 for human TZM-bl cells to EC50 for X4 tropic Human immunodeficiency virus 1 3B subtype B. The class given is toxicity, cell-based. The note with it: read-out: Ratio CC50/EC50.
Data set [10] is described as follows: Selectivity index, ratio of CC50 for human TZM-bl cells to EC50 for R5 tropic Human immunodeficiency virus 1 ADA5 subtype B. The class given is toxicity, cell-based. The note with it: read-out: Ratio CC50/EC50.

Usually inhibition stands for the drop in the measured response relative to a control, in per cent. Higher therefore signals a strong effect. A word on the EC50: it is the concentration at which the effect is half-maximal. The term CC50 denotes the concentration that lowers cell viability or growth by half. Low values mean greater toxicity to the cells, high ones lower toxicity to the cells.

As for `COc1cc(OC)nc(N2C(=O)CSC2c2c(F)cccc2F)n1` (stereo not given), in data set [1], the inhibition is 82.9%. The concentration giving a half-maximal response (EC50) worked out at 0.53 µM in [2], 0.48 µM in [3], 0.25 µM in data set [6] and 0.31 µM in [7]. Further, the selectivity ratio in data set [4] came to 144; in data set [5], 161; in data set [9], 310; in data set [10], 250. Besides, the CC50 at 48 h in data set [8] was found to be 77.5 µM.

For `Cc1cc(C)nc(N2C(=O)CSC2c2ccc(C#N)cc2)c1` (stereo not given), in data set [1], the inhibition came to 37.9%. In addition, the EC50 turned out to be 51.1 µM in data set [2], 46.5 µM in data set [3], 40.4 µM in data set [6] and 26.4 µM in data set [7]. The selectivity ratio was found to be 2.9 in [4], 3.18 in data set [5], 3.66 in data set [9] and 5.62 in data set [10]. For the same compound, half-maximal cytotoxicity in [8] (CC50 at 48 h) was put at 148 µM.

`Cc1ccc(S(=O)(=O)NN2C(=O)CSC2c2c(F)cccc2Cl)cc1` (stereo not given): the inhibition in data set [1] came out at 56.3%. Moreover, the EC50 in data set [2] was 72.4 µM; in [3], 81.6 µM; in [6] it was 63.1 µM; in data set [7], 64.6 µM. The selectivity ratio in data set [4] is 1.87; in data set [5] it was 1.66; in data set [9], 2.15; in data set [10], 2.1. This compound also had a CC50 at 48 h in data set [8] of 136 µM.

In the case of `COc1cc(OC)nc(N2C(=O)CSC2c2c(OC)cccc2OC)n1` (stereo not given), the inhibition in data set [1] is 93.8%. The EC50 in [2] amounted to 8.87 µM; in [3], 7.28 µM; in data set [6], 3.17 µM; in [7] it was 4.13 µM. Further, the selectivity ratio in data set [4] amounted to 17.6; in data set [5] it was 21.5; in data set [9], 49.3; in [10] it was 37.8. The compound further showed a CC50 at 48 h in data set [8] of 156 µM.

`O=C1CSC(c2c(Cl)cccc2Cl)N1Nc1ccccn1` (stereo not given) showed an inhibition in [1] of 97.4%. Further, the concentration for a half-maximal effect (EC50) in data set [2] came to 1.17 µM; in data set [3], 1.7 µM; in data set [6], 0.99 µM; in data set [7], 1.85 µM. The selectivity ratio in data set [4] is 127; in data set [5], 87.6; in [9], 150; in [10], 80.5. This compound also had a CC50 at 48 h in [8] of 149 µM.

As for `O=C1CSC(c2c(F)cccc2F)N1Nc1ccccn1` (stereo not given), the inhibition in data set [1] worked out at 64.7%. Also, the concentration for a half-maximal effect (EC50) in data set [2] came out at 24.4 µM; in [3], 16.8 µM; in [6], 17.3 µM; in data set [7], 16.2 µM. Also, the selectivity ratio in data set [4] is 3.69; in data set [5] it was 5.36; in [9], 5.19; in data set [10] it was 5.56. For the same compound, the CC50 at 48 h in data set [8] was found to be 90.1 µM.

The values are drawn from ChEMBL document CHEMBL3286255, “Rational design and synthesis of novel thiazolidin-4-ones as non-nucleoside HIV-1 reverse transcriptase inhibitors” (Bioorg Med Chem, 2014).
